In ChEMBL document CHEMBL3797104, “Triazole tethered C5-curcuminoid-coumarin based molecular hybrids as novel antitubulin agents: Design, synthesis, biological investigation and docking studies” (Eur J Med Chem, 2016):
Calls of active or inactive are those of the source. The calls are words filed in the database; no cut-off is given here.

Experiments:
[1] = Cytotoxicity against human HCT116 cells assessed as growth inhibition at 50 uM after 48 hrs by SRB assay; assay type: functional; conditions: HCT-116, 48 h, read-out: GI
Outline: (§1)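 Single-concentration screen at 50 µM. Cells grew 24 h at 37 °C, then had 48 h exposure in complete medium.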

[2] = Cytotoxicity against human COLO205 cells assessed as growth inhibition at 50 uM after 48 hrs by SRB assay; assay type: functional; conditions: COLO 205, 48 h, read-out: GI; outline: as §1
PC-3 = experiment: (§2) Cytotoxicity against human PC3 cells assessed as growth inhibition at 50 uM after 48 hrs by SRB assay; assay type: functional; outline: as §1
[3] = Cytotoxicity against human THP1 cells assessed as growth inhibition at 50 uM after 48 hrs by SRB assay; assay type: functional; conditions: THP-1, 48 h, read-out: GI; outline: as §1
[4] = Cytotoxicity against human HCT116 cells after 48 hrs by SRB assay; assay type: functional, cell-based; conditions: HCT-116, 48 h
Outline: (§3)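 SRB assay in 96-well plates. Cells were seeded and grown 24 h at 37 °C in a CO2 incubator, then given test material in complete medium for a further 48 h. Cells were fixed with cold 50% TCA for 1 h at 4 °C, stained 30 min with 0.4% SRB in 1% acetic acid, and washed with […]. IC50 was taken from multi-concentration testing, run only for hybrids giving >70% inhibition at 50 µM in at least one line.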

[5] = as §2; assay type: functional; conditions: PC-3, 48 h, read-out: GI; outline: as §1
[6] = Cytotoxicity against human COLO205 cells after 48 hrs by SRB assay; assay type: functional, cell-based; conditions: COLO 205, 48 h; outline: as §3
[7] = Cytotoxicity against human THP1 cells after 48 hrs by SRB assay; assay type: functional, cell-based; conditions: THP-1, 48 h; outline: as §3

Structure (SMILES)	inhibition of growth at 50 µM [1] [%]	inhibition of growth at 50 µM [2] [%]	growth inhibition (GI) (PC-3)	inhibition of growth at 50 µM [3] [%]	IC50 [4] [µM]	inhibition of growth at 50 µM [5] [%]	IC50 [6] [µM]	IC50 [7] [µM]
COc1ccc(/C=C/C(=O)/C=C/c2ccc(OCc3cn(CCCCOc4cc(=O)oc5ccccc45)nn3)c(OC)c2)cc1OC	55	53	inactive	59				
COc1cc(/C=C/C(=O)/C=C/c2ccccc2)ccc1OCc1cn(CCCOc2cc(=O)oc3ccccc23)nn1	45	43	inactive	48				
COc1cccc(/C=C/C(=O)/C=C/c2ccc(OCc3cn(CCCCCOc4cc(=O)oc5ccccc45)nn3)c(OC)c2)c1	36	34	inactive	37				
COc1ccc(/C=C/C(=O)/C=C/c2ccc(OCc3cn(CCCOc4cc(=O)oc5ccccc45)nn3)c(OC)c2)cc1OC	67	65		73	11	9	13	8.51
COc1cc(/C=C/C(=O)/C=C/c2cc(OC)c(OC)c(OC)c2)ccc1OCc1cn(CCCCCOc2cc(=O)oc3ccccc23)nn1	53	51	inactive	55				
COc1cc(/C=C/C(=O)/C=C/c2cccc3ccccc23)ccc1OCc1cn(CCCCCOc2cc(=O)oc3ccccc23)nn1	42	40	inactive	44				
COc1ccccc1/C=C/C(=O)/C=C/c1ccc(OCc2cn(CCCCOc3cc(=O)oc4ccccc34)nn2)c(OC)c1	43	47	inactive	40				
COc1cc(/C=C/C(=O)/C=C/c2cccs2)ccc1OCc1cn(CCCOc2cc(=O)oc3ccccc23)nn1	58	55	inactive	54				
COc1ccccc1/C=C/C(=O)/C=C/c1ccc(OCc2cn(CCCCCOc3cc(=O)oc4ccccc34)nn2)c(OC)c1	33	30	inactive	37				
COc1ccccc1/C=C/C(=O)/C=C/c1ccc(OCc2cn(CCOc3cc(=O)oc4ccccc34)nn2)c(OC)c1	70	67		75	9.49	11	11.5	7.33
COc1cc(/C=C/C(=O)/C=C/c2ccccc2)ccc1OCc1cn(CCCCCOc2cc(=O)oc3ccccc23)nn1	24	22	inactive	26				
COc1cc(/C=C/C(=O)/C=C/c2cc(OC)c(OC)c(OC)c2)ccc1OCc1cn(CCCOc2cc(=O)oc3ccccc23)nn1	76	74		79	8.65	12	10.6	5.43
COc1ccc(/C=C/C(=O)/C=C/c2ccc(OCc3cn(CCCCCOc4cc(=O)oc5ccccc45)nn3)c(OC)c2)cc1	35	30	inactive	39				
COc1cc(/C=C/C(=O)/C=C/c2ccco2)ccc1OCc1cn(CCCCOc2cc(=O)oc3ccccc23)nn1	47	43	inactive	49				
COc1cc(/C=C/C(=O)/C=C/c2ccccc2)ccc1OCc1cn(CCOc2cc(=O)oc3ccccc23)nn1	56	54		61		10		
COc1cc(/C=C/C(=O)/C=C/c2cccc3ccccc23)ccc1OCc1cn(CCCCOc2cc(=O)oc3ccccc23)nn1	56	50	inactive	54				
COc1cc(/C=C/C(=O)/C=C/c2ccccc2)ccc1OCc1cn(CCCCOc2cc(=O)oc3ccccc23)nn1	34	31	inactive	36				

Structure (SMILES)	inhibition of growth at 50 µM [1] [%]	inhibition of growth at 50 µM [2] [%]	growth inhibition (GI) (PC-3)	inhibition of growth at 50 µM [3] [%]	IC50 [4] [µM]	inhibition of growth at 50 µM [5] [%]	IC50 [6] [µM]	IC50 [7] [µM]
COc1cccc(/C=C/C(=O)/C=C/c2ccc(OCc3cn(CCCCOc4cc(=O)oc5ccccc45)nn3)c(OC)c2)c1	44	46	inactive	47				
COc1cc(/C=C/C(=O)/C=C/c2cccs2)ccc1OCc1cn(CCCCCOc2cc(=O)oc3ccccc23)nn1	31	30	inactive	34				
COc1ccccc1/C=C/C(=O)/C=C/c1ccc(OCc2cn(CCCOc3cc(=O)oc4ccccc34)nn2)c(OC)c1	53	57	inactive	50				
COc1cc(/C=C/C(=O)/C=C/c2ccco2)ccc1OCc1cn(CCCCCOc2cc(=O)oc3ccccc23)nn1	37	33	inactive	39				
COc1cccc(/C=C/C(=O)/C=C/c2ccc(OCc3cn(CCCOc4cc(=O)oc5ccccc45)nn3)c(OC)c2)c1	55	52	inactive	58				
COc1cc(/C=C/C(=O)/C=C/c2cccs2)ccc1OCc1cn(CCCCOc2cc(=O)oc3ccccc23)nn1	41	40	inactive	44				
COc1ccc(/C=C/C(=O)/C=C/c2ccc(OCc3cn(CCOc4cc(=O)oc5ccccc45)nn3)c(OC)c2)cc1	71	68		78	9.29	15	11.3	7.41
COc1cc(/C=C/C(=O)/C=C/c2ccco2)ccc1OCc1cn(CCCOc2cc(=O)oc3ccccc23)nn1	51	59	inactive	57				
COc1cccc(/C=C/C(=O)/C=C/c2ccc(OCc3cn(CCOc4cc(=O)oc5ccccc45)nn3)c(OC)c2)c1	70	69		77	9.76	13	11.9	7.13
COc1cc(/C=C/C(=O)/C=C/c2cccs2)ccc1OCc1cn(CCOc2cc(=O)oc3ccccc23)nn1	71	66		76	9.29	12	11.4	7.14
COc1ccc(/C=C/C(=O)/C=C/c2ccc(OCc3cn(CCCCOc4cc(=O)oc5ccccc45)nn3)c(OC)c2)cc1	40	49	inactive	45				
COc1cc(/C=C/C(=O)/C=C/c2cccc3ccccc23)ccc1OCc1cn(CCCOc2cc(=O)oc3ccccc23)nn1	66	64		71	10.4	8	12.7	8.41
COc1cc(/C=C/C(=O)/C=C/c2cc(OC)c(OC)c(OC)c2)ccc1OCc1cn(CCCCOc2cc(=O)oc3ccccc23)nn1	63	60		65		5		
COc1ccc(/C=C/C(=O)/C=C/c2ccc(OCc3cn(CCCCCOc4cc(=O)oc5ccccc45)nn3)c(OC)c2)cc1OC	45	43	inactive	47				
COc1ccc(/C=C/C(=O)/C=C/c2ccc(OCc3cn(CCCOc4cc(=O)oc5ccccc45)nn3)c(OC)c2)cc1	54	53	inactive	56				
COc1cc(/C=C/C(=O)/C=C/c2ccco2)ccc1OCc1cn(CCOc2cc(=O)oc3ccccc23)nn1	72	68		78	9.18	14	11.8	7.87
